Laboratory results as given in ChEMBL document CHEMBL1127395, “Synthesis and antimicrobial activity of novel 3-[(aminopyrimidiniumyl)thio]methyl cephalosporins” (1994).
Values after ≈ are worked out from the molar mass of the structure shown.

Assays:
[1] = tested on: Salmonella typhimurium; experiment: In vitro minimum inhibitory concentration for Salmonella Typhimurium (ATCC-14028) by agar dilution method; type: functional, Salmonella enterica subsp. enterica serovar Typhimurium; details: Salmonella enterica; read-out: MIC
Procedure, shortened: (§1)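 Two-fold serial dilutions of each compound dispersed in Mueller-Hinton agar; plates spot-inoculated with 2 μL of standard test strain at 10^7 CFU/mL, incubated 37 °C for 20 h; MIC read as lowest concentration inhibiting growth.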

[2] = tested on: Citrobacter freundii; experiment: In vitro minimum inhibitory concentration for Citrobacter freundii (ATCC-8090) by agar dilution method; type: functional; details: Citrobacter freundii; read-out: MIC; procedure, shortened: as §1
[3] = tested on: Staphylococcus aureus; experiment: In vitro minimum inhibitory concentration for Staphylococcus aureus (ATCC 6538p) by agar dilution method; type: functional; details: Staphylococcus aureus, ATCC 6538p; read-out: MIC; procedure, shortened: as §1
[4] = tested on: Klebsiella aerogenes; experiment: In vitro minimum inhibitory concentration for Enterobacter aerogenes (ATCC-29751) by agar dilution method; type: functional; details: Klebsiella aerogenes; read-out: MIC; procedure, shortened: as §1
[5] = tested on: Serratia marcescens; experiment: In vitro minimum inhibitory concentration for Serratia marcescens (ATCC-27117) by agar dilution method; type: functional; details: Serratia marcescens; read-out: MIC; procedure, shortened: as §1
[6] = tested on: Proteus vulgaris; experiment: In vitro minimum inhibitory concentration for Proteus vulgaris (ATCC-6059) by agar dilution method; type: functional; details: Proteus vulgaris; read-out: MIC; procedure, shortened: as §1
[7] = tested on: Escherichia coli; experiment: In vitro minimum inhibitory concentration for Escherichia coli (ATCC-10536) by agar dilution method; type: functional; details: Escherichia coli; read-out: MIC; procedure, shortened: as §1
[8] = tested on: Pseudomonas aeruginosa; experiment: In vitro minimum inhibitory concentration for Pseudomonas aeruginosa (ATCC 10145) by agar dilution method; type: functional; procedure, shortened: as §1
[9] = tested on: Staphylococcus epidermidis; experiment: In vitro minimum inhibitory concentration for Staphylococcus epidermidis (ATCC-12228) by agar dilution method; type: functional; details: Staphylococcus epidermidis; read-out: MIC; procedure, shortened: as §1
[10] = tested on: Enterobacter cloacae; experiment: In vitro minimum inhibitory concentration for Enterobacter cloacae (ATCC-27508) by agar dilution method; type: functional; details: Enterobacter cloacae; read-out: MIC; procedure, shortened: as §1
[11] = tested on: Pseudomonas aeruginosa; experiment: In vitro minimum inhibitory concentration for Pseudomonas aeruginosa (ATCC-27853) by agar dilution method; type: functional; details: Pseudomonas aeruginosa; read-out: MIC; procedure, shortened: as §1
[12] = tested on: Klebsiella pneumoniae; experiment: In vitro minimum inhibitory concentration for Klebsiella pneumoniae (ATCC-10031) by agar dilution method; type: functional; details: Klebsiella pneumoniae; read-out: MIC
[13] = tested on: Staphylococcus aureus; experiment: In vitro minimum inhibitory concentration for Staphylococcus aureus (ATCC 6538p) by agar dilution method

SMILES | MIC [1] [mg/L] | MIC [2] [mg/L] | MIC [3] [mg/L] | MIC [4] [mg/L] | MIC [5] [mg/L] | MIC [6] [mg/L] | MIC [7] [mg/L] | MIC [8] [mg/L] | MIC [9] [mg/L] | MIC [10] [mg/L] | MIC [11] [mg/L] | MIC [12] [mg/L] | MIC [13] [mg/L]
CC(C)(O/N=C(\C(=O)NC1C(=O)N2C(C(=O)O)=C(CSc3nccc(O)n3)CSC12)c1cnc(N)s1)C(=O)O (centres undefined) | 64 (≈ 107 µM) | 8 (≈ 13.4 µM) | > 128 | 32 (≈ 53.7 µM) | 16 (≈ 26.9 µM) | 2 (≈ 3.36 µM) | 8 (≈ 13.4 µM) | > 128 | > 128 | 4 (≈ 6.72 µM) | > 128 | 8 (≈ 13.4 µM) | 
CC(C)(O/N=C(\C(=O)NC1C(=O)N2C(C(=O)O)=C(CSc3ncccn3)CSC12)c1cnc(N)s1)C(=O)O (centres undefined) | 2 (≈ 3.45 µM) | 1 (≈ 1.73 µM) | 16 (≈ 27.6 µM) | 16 (≈ 27.6 µM) | 2 (≈ 3.45 µM) | 0.063 (≈ 0.109 µM) | 1 (≈ 1.73 µM) | 32 (≈ 55.2 µM) | 8 (≈ 13.8 µM) | 0.5 (≈ 0.863 µM) | 16 (≈ 27.6 µM) | 0.5 (≈ 0.863 µM) | 
CNc1cc2n(C)cc[n+]2c(SCC2=C(C(=O)[O-])N3C(=O)C(NC(=O)/C(=N\OC(C)(C)C(=O)O)c4cnc(N)s4)C3SC2)n1 (centres undefined) | 0.5 (≈ 0.756 µM) | 0.13 (≈ 0.196 µM) | 8 (≈ 12.1 µM) | 4 (≈ 6.04 µM) | 0.5 (≈ 0.756 µM) | 0.13 (≈ 0.196 µM) | 0.13 (≈ 0.196 µM) | 8 (≈ 12.1 µM) | 4 (≈ 6.04 µM) | 0.03 (≈ 0.0453 µM) | 4 (≈ 6.04 µM) | 0.25 (≈ 0.378 µM) | 
CC(C)(O/N=C(\C(=O)NC1C(=O)N2C(C(=O)[O-])=C(CSc3nc(N)cc(N)[n+]3-c3ccc(Cl)cc3)CSC12)c1cnc(N)s1)C(=O)O (centres undefined) | 0.5 (≈ 0.694 µM) | 0.25 (≈ 0.347 µM) | 4 (≈ 5.55 µM) | 1 (≈ 1.39 µM) | 1 (≈ 1.39 µM) | 0.25 (≈ 0.347 µM) | 0.25 (≈ 0.347 µM) | 4 (≈ 5.55 µM) | 2 (≈ 2.78 µM) | 0.13 (≈ 0.181 µM) | 2 (≈ 2.78 µM) | 0.13 (≈ 0.181 µM) | 

Results, then the compound that gave them:

MIC [1] [mg/L] | MIC [2] [mg/L] | MIC [3] [mg/L] | MIC [4] [mg/L] | MIC [5] [mg/L] | MIC [6] [mg/L] | MIC [7] [mg/L] | MIC [8] [mg/L] | MIC [9] [mg/L] | MIC [10] [mg/L] | MIC [11] [mg/L] | MIC [12] [mg/L] | MIC [13] [mg/L] | SMILES
0.25 (≈ 0.384 µM) | 0.25 (≈ 0.384 µM) |  | 2 (≈ 3.07 µM) | 0.25 (≈ 0.384 µM) | 0.06 (≈ 0.0921 µM) | 0.13 (≈ 0.199 µM) | 4 (≈ 6.14 µM) | 2 (≈ 3.07 µM) | 0.03 (≈ 0.046 µM) | 2 (≈ 3.07 µM) | 0.13 (≈ 0.199 µM) | 2 (≈ 3.07 µM) | CCC[n+]1c(N)cc(N)nc1SCC1=C(C(=O)[O-])N2C(=O)C(NC(=O)/C(=N\OC(C)(C)C(=O)O)c3cnc(N)s3)C2SC1 (centres undefined)
0.25 (≈ 0.369 µM) | 0.13 (≈ 0.192 µM) | 8 (≈ 11.8 µM) | 1 (≈ 1.48 µM) | 0.5 (≈ 0.739 µM) | 0.13 (≈ 0.192 µM) | 0.25 (≈ 0.369 µM) | 8 (≈ 11.8 µM) | 2 (≈ 2.96 µM) | 0.03 (≈ 0.0443 µM) | 4 (≈ 5.91 µM) | 0.13 (≈ 0.192 µM) |  | Cc1c(N)nc(SCC2=C(C(=O)[O-])N3C(=O)C(NC(=O)/C(=N\OC(C)(C)C(=O)O)c4cnc(N)s4)C3SC2)[n+]2nc(C)n(C)c12 (centres undefined)
0.5 (≈ 0.74 µM) | 0.25 (≈ 0.37 µM) | 2 (≈ 2.96 µM) | 4 (≈ 5.92 µM) | 0.5 (≈ 0.74 µM) | 0.25 (≈ 0.37 µM) | 0.13 (≈ 0.192 µM) | 8 (≈ 11.8 µM) | 1 (≈ 1.48 µM) | 0.06 (≈ 0.0888 µM) | 4 (≈ 5.92 µM) | 0.13 (≈ 0.192 µM) |  | CN(C)c1cc2n(C)cc[n+]2c(SCC2=C(C(=O)[O-])N3C(=O)C(NC(=O)/C(=N\OC(C)(C)C(=O)O)c4cnc(N)s4)C3SC2)n1 (centres undefined)
